According to PubChem BioAssay AID602485 (The Scripps Research Institute Molecular Screening Center, 2012):
Active and inactive are the calls of the source.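 How the source made its calls: active means at least 50% ABHD10 inhibition in mouse heart after 25 mg/kg, and no other enzyme inhibited 50% at any dose; inactive means the rest.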

Legend:
[1] = target: Palmitoyl-protein thioesterase ABHD10, mitochondrial (Mus musculus) (UniProt Q6PE15); experiment: in vivo ABHD10 engagement and hydrolase selectivity – gel-based competitive ABPP, fluorescence, mouse heart, in vivo study for PME-1 inhibitor project, late-stage follow-up (AID 602485); conditions: C57BL/6 mice i.p., heart proteome, FP-Rh gel ABPP, stronger effect = higher value
Sequence of Palmitoyl-protein thioesterase ABHD10, mitochondrial (Mus musculus) (Q6PE15 whole entry, looked up): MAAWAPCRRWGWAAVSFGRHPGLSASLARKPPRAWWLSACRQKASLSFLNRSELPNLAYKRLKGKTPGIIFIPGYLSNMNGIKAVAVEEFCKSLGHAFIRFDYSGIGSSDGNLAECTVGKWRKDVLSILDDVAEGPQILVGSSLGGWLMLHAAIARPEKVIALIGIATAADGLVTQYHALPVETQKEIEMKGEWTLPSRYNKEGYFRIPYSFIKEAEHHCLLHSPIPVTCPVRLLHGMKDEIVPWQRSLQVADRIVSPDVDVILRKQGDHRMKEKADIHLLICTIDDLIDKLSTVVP
Procedure, shortened: (§1)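 System – C57BL/6 mouse heart soluble proteome · Repeats – n of 1 per dose · Timing – 6 h in vivo exposure, probe labelling 30 min at 25 °C · Signal – SDS-PAGE with in-gel fluorescence scanning of probe-labelled bands · Also added – FP-Rh activity-based probe, 1 µM final · Benchmarks – vehicle-dosed mice as high control, blank gel background as low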

[2] = as above; conditions: C57BL/6 mice i.p., heart proteome, FP-Rh gel ABPP; anti-targets at any tested dose
Procedure, shortened: as §1

SMILES: CC[C@@]1(c2ccc(C)cc2)C(=O)N(C(=O)OC(C)C)N1C(=O)OC(C)C
- inhibition [1]: 99%
- inhibition ([1]; inhibition at 6 mg/kg): 10%
- inhibition ([1]; inhibition at 13 mg/kg): 60%
- outcome [2]: inactive
